14 compounds from ChEMBL document CHEMBL1208712, “Synthesis and anti-HCV activity of 3',4'-oxetane nucleosides” (Bioorg Med Chem Lett, 2010) can be followed below.

Series [1] in a line: Inhibition of HCV NS5B polymerase after 30 mins. On the set-up: species or system Hepacivirus hominis.
For the next series, the system named is Hepatitis C virus. Kind of series: Antiviral activity against HCV 1a infected in human HB-1 cells assessed as inhibition of viral RNA replication after 24 hrs. It is filed as functional, organism-based, Hepacivirus hominis. Conditions: subtype 1a, HB1, 24 h.
A short description of series [2]: Cytotoxicity against human HuH7 cells by MTS assay. It is filed as cell-based, Huh-7. A digest of the protocol:
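Tested at concentrations up to 50.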

In series [1], `Nc1ccn([C@@H]2O[C@@]3(COP(=O)(O)OP(=O)(O)OP(=O)(O)O)CO[C@H]3[C@H]2F)c(=O)n1` had an IC50 of 31 µM.

As to `Nc1ccn([C@@H]2O[C@@]3(COP(=O)(O)OP(=O)(O)OP(=O)(O)O)CO[C@H]3[C@@H]2F)c(=O)n1`, the IC50 in series [1] stood at 78.9 µM.

Regarding `Nc1ccn([C@@H]2O[C@@]3(COP(=O)(O)OP(=O)(O)OP(=O)(O)O)CO[C@H]3C2(F)F)c(=O)n1`, half-maximal inhibition in series [1] (IC50) required 32.8 µM.

Regarding `C[C@@]1(F)[C@@H]2OC[C@]2(CO)O[C@H]1n1ccc(N)nc1=O`, the EC90 in the series with Hepatitis C virus was above 50 µM. Moreover, in series [2], the CC50 is above 50 µM.

`Nc1ccn([C@@H]2O[C@@]3(CO)CO[C@H]3[C@H]2F)c(=O)n1`: the EC90 with Hepatitis C virus was above 50 µM. The compound further registered a CC50 in series [2] above 50 µM.

In the case of `Nc1ccn([C@@H]2O[C@@]3(CO)CO[C@H]3[C@@H]2F)c(=O)n1`, the EC90 with Hepatitis C virus was above 50 µM. In series [2], the CC50 was above 50 µM.

As for `Nc1ccn([C@@H]2O[C@@]3(CO)CO[C@H]3C2(F)F)c(=O)n1`, the EC90 in the series on Hepatitis C virus was above 50 µM. In series [2], this compound displayed a half-maximal cytotoxic concentration (CC50) above 50 µM.

Consider `CO[C@H]1[C@H](n2ccc(N)nc2=O)O[C@@]2(CO)CO[C@@H]12`, for which the concentration for an effect of 90% (EC90) in the series with Hepatitis C virus was above 50 µM. Besides, in series [2], the CC50 was above 50 µM.

As for `Nc1ncnc2c1ncn2[C@@H]1O[C@@]2(CO)CO[C@H]2[C@H]1F`, the 90% effect concentration (EC90) in the series on Hepatitis C virus is above 50 µM. Further, the CC50 in series [2] was above 50 µM.

For `C[C@@]1(F)[C@H](O)[C@@H](CO)O[C@H]1n1ccc(N)nc1=O`, the 90% effect concentration (EC90) in the series on Hepatitis C virus (read-out: EC90) was 4.6 µM. The CC50 in series [2] was above 50 µM.

Regarding `Nc1ccn([C@@H]2O[C@H](CO)[C@@H](O)[C@H]2F)c(=O)n1`, the EC90 in the series with Hepatitis C virus turned out to be 5.21 µM. Besides, in series [2], the CC50 is above 50 µM.

Take `Nc1ccn([C@@H]2O[C@H](CO)[C@@H](O)[C@@H]2F)c(=O)n1`: in the series on Hepatitis C virus, the concentration for an effect of 90% (EC90) was above 50 µM. This compound displayed a CC50 in series [2] above 50 µM.

As for `Nc1ccn([C@@H]2O[C@H](CO)[C@@H](O)C2(F)F)c(=O)n1` [GEMCITABINE], the 90% effect concentration (EC90) in the series on Hepatitis C virus is below 1 µM. The compound also had a CC50 in series [2] below 0.1 µM.

On to `C[C@@]1(F)[C@H](O)[C@@H](COP(=O)(O)OP(=O)(O)OP(=O)(O)O)O[C@H]1n1ccc(N)nc1=O` [PSI-6130-TP], for which, in series [1], the 50% inhibitory concentration (IC50) turned out to be 5.37 µM and the Ki was 59 nM.
